Experimental findings from ChEMBL document CHEMBL3596166, “Bisabolane-Type Sesquiterpenoids from the Whole Plant of Parasenecio rubescens” (J Nat Prod, 2015) are described below.

Each structure is given as a SMILES string.

In one assay the test system is Staphylococcus aureus. Put plainly: Antibacterial activity against Staphylococcus aureus assessed as growth inhibition at 200 ug/ml after 24 hrs by paper disk diffusion method. To be noted: read-out: DIZ. The class given is functional. An outline of the steps: (§1)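 Paper disk diffusion. About 0.1 mL of sample at 200 μg/mL applied to a 6 mm paper disk, air-dried, then placed on the inoculated culture dish and incubated 24 h at 37 °C. Read-out is inhibitory zone diameter (IZD). Penicillin G disks served as control for S. aureus and streptomycin disks for E. coli. Run in duplicate.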
A general note: In agar diffusion tests the substance spreads into inoculated agar from a disc or well.

The subject of another assay is Escherichia coli. Put plainly: Antibacterial activity against Escherichia coli assessed as growth inhibition at 200 ug/ml after 24 hrs by paper disk diffusion method. To be noted: read-out: DIZ. The class given is functional. An outline of the steps: as §1
The next assay has as its system HepG2. The experiment in a line: Cytotoxicity against human HepG2 cells assessed as inhibition of cell viability after 24 hrs by MTT assay. It counts as functional, cell-based. As to conditions: HepG2, 24 h.
The next assay relates to B16. The experiment in a line: Cytotoxicity against mouse B16 cells assessed as inhibition of cell viability after 24 hrs by MTT assay. It counts as functional, cell-based. As to conditions: B16, 24 h. For orientation: Tetrazolium dyes change colour on reduction, which living cells bring about.
The subject of a further assay is MCF7. The experiment in a line: Cytotoxicity against human MCF7 cells assessed as inhibition of cell viability after 24 hrs by MTT assay. To be noted: MCF7, 24 h. It counts as functional, cell-based.

For `C=C(C1CC(O)C(C)(C)O1)[C@H]1[C@H](OC(=O)/C(C)=C\C)[C@H]2O[C@@]2(C)[C@@H](OC(C)=O)[C@H]1OC(C)=O` (some centres not stated), the zone of inhibition at 200 µg/mL in the assay with Staphylococcus aureus and with Escherichia coli was 8 mm in each case.

In general, IC50 refers to the concentration that gives 50% inhibition. For `C=C(C(CC(O)C(C)(C)O)OC(=O)/C(C)=C\C)[C@H]1[C@H](OC(=O)/C(C)=C\C)[C@H]2O[C@@]2(C)[C@@H](OC(=O)/C(C)=C\C)[C@H]1OC(C)=O` (some centres not stated), the 50% inhibitory concentration (IC50) with HepG2 stood at 40.8 µM; in the assay with B16, 42.5 µM; in the assay with MCF7 it was 79.4 µM.

As for `C=C(C(CC(O)C(C)(C)OC)OC(=O)/C(C)=C\C)[C@H]1[C@H](OC(=O)/C(C)=C\C)[C@H]2O[C@@]2(C)[C@@H](OC(=O)/C(C)=C\C)[C@H]1OC(C)=O` (some centres not stated), the IC50 turned out to be 96.6 µM with HepG2, 49.6 µM in the assay on B16 and 56.2 µM in the assay on MCF7.

With `CC1(C)S[C@@H]2[C@H](NC(=O)Cc3ccccc3)C(=O)N2[C@H]1C(=O)O` [PENICILLIN G], the zone of inhibition at 200 µg/mL in the assay with Staphylococcus aureus came to 25 mm.

As for `CN[C@@H]1[C@H](O[C@H]2[C@H](O[C@H]3[C@H](O)[C@@H](O)[C@H](N=C(N)N)[C@@H](O)[C@@H]3N=C(N)N)O[C@@H](C)[C@]2(O)C=O)O[C@@H](CO)[C@H](O)[C@H]1O` [STREPTOMYCIN], the zone of inhibition at 200 µg/mL in the assay with Escherichia coli turned out to be 18 mm.

`COc1cccc2c1C(=O)c1c(O)c3c(c(O)c1C2=O)C[C@@](O)(C(=O)CO)C[C@@H]3O[C@H]1C[C@H](N)[C@H](O)[C@H](C)O1` [DOXORUBICIN]: the results for the 50% inhibitory concentration (IC50) with HepG2 and in the assay with B16 were 23.2 µM and 17.7 µM, respectively.

Regarding `C=C(C)C(O)CC(OC(=O)/C(C)=C\C)C(=C)[C@H]1[C@H](O)[C@H](OC(=O)/C(C)=C\C)[C@@](C)(O)[C@H](O)[C@@H]1OC(=O)/C=C(\C)CC` (some centres not stated), the IC50 in the assay on HepG2 is 71.5 µM; with B16 it was 39.7 µM; with MCF7, 78.9 µM. The results for the zone of inhibition at 200 µg/mL in the assay on Staphylococcus aureus and with Escherichia coli were 9 mm and 8 mm, respectively.
